# Reference: ChEMBL document CHEMBL1149329, “Synthesis and biological activity of sulfonamide derivatives of epipodophyllotoxin” (J Med Chem, 2004)
# “And” between values parts separate entries of the source, which are not always exact repeats. Equal values may be shown once.
# Key:
# [1] = molecular target: DNA topoisomerase II (Homo sapiens) (UniProt P11388+Q02880); test: Inhibition of human DNA Topoisomerase II mediated DNA cleavage through the stabilization of transient DAN/topoisomerase II cleavage complex; assay type: protein assay
# Summary of the method: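 Supercoiled pBS DNA (0.1 μg) preincubated 15 min at 30 °C with drug at 50 μM in 50 mM Tris-HCl pH 7.5, 1 mM ATP, 120 mM KCl, 10 mM MgCl2, 0.5 mM DTT, 0.1 mM EDTA, BSA. Two units human topo II added, 30 min at 30 °C. SDS/proteinase K digestion 30 min at 55 °C. 1% agarose gel with ethidium bromide; linear DNA percentage read, mean of three independent experiments.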
# L1210 [2] = test: Inhibitory concentration required to reduce 50 percent L1210 cell growth; assay type: functional, cell-based; details: Mus musculus
# Summary of the method: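 L1210 cells were grown in RPMI 1640 with 10% fetal calf serum, 2 mM glutamine, antibiotics and 10 mM HEPES (pH 7.4). Cells were exposed to compound for 48 h. MTT was then added for 4 h at 37 °C, and formazan was dissolved in DMSO and read at 540 nm. IC50 is the concentration reducing OD by 50%, from linear regression on the linear part of the curve. Triplicate.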
# L1210 [3] = test: Percent of L1210 cells in the G2+M phase of the cell cycle at a compound concentration of 0.5 uM; assay type: functional, Mus musculus
# Summary of the method: (§1)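 L1210 cells (2.5 × 10⁵ cells/mL) were incubated for 21 h with compound at the stated concentration. Flow cytometry was run on 10⁴ cells per sample, and the percentage of cells in G2+M was recorded.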
# L1210 [4] = test: Percent of L1210 cells in the G2+M phase of the cell cycle at a compound concentration of 10 uM; assay type: functional, Mus musculus; summary of the method: as §1
# L1210 [5] = test: Percent of L1210 cells in the G2+M phase of the cell cycle at a compound concentration of 25 uM; assay type: functional, Mus musculus; summary of the method: as §1
# A549 [6] = test: Antitumor activity against A549 non small cell carcinoma at dose range of 25-100 mg/kg on day 14, 21, 28; activity expressed as maximum tolerated dose; assay type: functional, Homo sapiens
# Summary of the method: (§2)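 A549 human lung tumour cells were implanted orthotopically, 10⁶ cells through the chest wall into the left pleural space of anaesthetised BALB/C nude mice. Once tumours were established, drug was given iv on days 14, 21 and 28 after tumour cell injection. The endpoint was life span, expressed as T/C (%) = median survival time of treated/control × 100. MTD was the dose causing no toxic death and/or no weight loss >20%.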
# L1210 [7] = test: Percent of L1210 cells in the G2+M phase of the cell cycle at a compound concentration of 0.25 uM; assay type: functional, Mus musculus; summary of the method: as §1
# P388 [8] = test: Evaluated for long-term survivors scored at day 60; 0/6; assay type: functional, Mus musculus
# P388 [9] = test: Antitumor activity against P388 leukemia at dose range of 12.5-200 mg/kg on day 1, activity expressed as maximum tolerated dose; assay type: functional, Mus musculus
# P388 [10] = test: Median survival time of treated animals/median survival time of control animals; assay type: functional, Mus musculus
# L1210 [11] = test: Percent of L1210 cells in the G2+M phase of the cell cycle at a compound concentration of 2.5 uM; assay type: functional, Mus musculus; summary of the method: as §1
# P388 [12] = test: Antitumor activity against P388 leukemia at dose range of 3.12-50 mg/kg on day 1, activity expressed as maximum tolerated dose; assay type: functional, Mus musculus
# A549 [13] = test: Antitumor activity against A549 non small cell carcinoma at dose range of 6.25-25 mg/kg on day 14, 21, 28; activity expressed as maximum tolerated dose; assay type: functional, Homo sapiens; summary of the method: as §2
# A-431 = test: […] antiproliferative activity against A431 cell line; assay type: functional; details: Homo sapiens
# A549 [14] = test: […] antiproliferative activity against A549 cell line; assay type: functional; details: Homo sapiens
# DU-145 = test: […] antiproliferative activity against DU-145 cell line; assay type: functional; details: Homo sapiens
# HT-29 = test: […] antiproliferative activity against HT-29 cell line; assay type: functional; details: Homo sapiens
# L1210 [15] = test: Percent of L1210 cells in the G2+M phase of the cell cycle at a compound concentration of 0.2 uM; assay type: functional, Mus musculus; summary of the method: as §1
# IGROV-1 = test: […] antiproliferative activity against IGROV1 cell line; assay type: functional; details: Homo sapiens
# K562 = test: […] antiproliferative activity against K-562 cell line; assay type: functional; details: Homo sapiens
# L1210 [16] = test: […] antiproliferative activity against L1210 cell line; assay type: functional; details: Mus musculus
# MDA-MB-231 = test: […] antiproliferative activity against MDA-MB-231 cell line; assay type: functional; details: Homo sapiens
# NCI-H69 = test: […] antiproliferative activity against NCI-H69 cell line; assay type: functional; details: Homo sapiens
# P388 [17] = test: […] antiproliferative activity against P388 cell line; assay type: functional; details: Mus musculus
# P388 [18] = test: Antitumor activity against P388 leukemia at dose range of 6.25-100 mg/kg on day 1, activity expressed as maximum tolerated dose; assay type: functional, Mus musculus
# SK-N-MC = test: […] antiproliferative activity against SK-N-MC cell line; assay type: functional; details: Homo sapiens
# A549 [19] = test: Antitumor activity against A549 non small cell carcinoma at dose range of 3.12-12.5 mg/kg on day 14, 21, 28; activity expressed as maximum tolerated dose; assay type: functional, Homo sapiens; summary of the method: as §2
# P388 [20] = test: Antitumor activity against P388 leukemia at dose range of 1.56-25 mg/kg on day 1, activity expressed as maximum tolerated dose; assay type: functional, Mus musculus
# A549 [21] = test: Antitumor activity against A549 non small cell carcinoma at dose range of 1.56-6.25 mg/kg on day 14, 21, 28; activity expressed as maximum tolerated dose; assay type: functional, Homo sapiens; summary of the method: as §2
# L1210 [22] = test: Percent of L1210 cells in the G2+M phase of the cell cycle at a compound concentration of 0.1 uM; assay type: functional, Mus musculus; summary of the method: as §1
# [23] = Median survival time of treated animals/median survival time of control animals; ranges from 126-159; assay type: functional; summary of the method: as §2
# L1210 [24] = test: Percent of L1210 cells in the G2+M phase of the cell cycle at a compound concentration of 1 uM; assay type: functional, Mus musculus; summary of the method: as §1
# L1210 [25] = test: Percent of L1210 cells in the G2+M phase of the cell cycle at a compound concentration of 50 uM; assay type: functional, Mus musculus; summary of the method: as §1
# L1210 [26] = test: Percent of L1210 cells in the G2+M phase of the cell cycle at a compound concentration of 5 uM; Toxic at 10 uM; assay type: functional, Mus musculus; summary of the method: as §1
SMILES,Activity [1],IC50 (L1210 [2]),LTS (P388 [8]),T/C (P388 [10]),further results
COc1cc([C@@H]2c3cc4c(cc3[C@@H](NS(C)(=O)=O)[C@H]3COC(=O)[C@H]23)OCO4)cc(OC)c1O,50,70 nM,,,Effect (L1210 [3]): 77%
COc1cc([C@@H]2c3cc4c(cc3[C@@H](NS(=O)(=O)c3sc(NC(C)=O)nc3C)[C@H]3COC(=O)[C@H]23)OCO4)cc(OC)c1O,7,3600 nM,,,Effect (L1210 [4]): 68%
COc1cc([C@@H]2c3cc4c(cc3[C@@H](NS(=O)(=O)c3ccc(N=[N+]=[N-])cc3)[C@H]3COC(=O)[C@H]23)OCO4)cc(OC)c1O,9,210 nM,,,Effect (L1210 [3]): 69%
CCCCCCCCCCCCCCCCS(=O)(=O)N[C@@H]1c2cc3c(cc2[C@@H](c2cc(OC)c(O)c(OC)c2)[C@H]2C(=O)OC[C@@H]21)OCO3,0,5500 nM,,,Effect (L1210 [5]): 73%
COc1cc([C@@H]2c3cc4c(cc3[C@@H](NS(=O)(=O)N3CCOCC3)[C@H]3COC(=O)[C@H]23)OCO4)cc(OC)c1O,31,100 nM,0,235% and 155%,MTD (A549 [6]): 50; Effect (L1210 [7]): 76%; MTD (P388 [9]): 200
COc1cc([C@@H]2c3cc4c(cc3[C@@H](N=[N+]=[N-])[C@H]3COC(=O)[C@H]23)OCO4)cc(OC)c1O,44,570 nM,,,Effect (L1210 [11]): 61%
COc1cc([C@@H]2c3cc4c(cc3[C@@H](NS(=O)(=O)c3cccs3)[C@H]3COC(=O)[C@H]23)OCO4)cc(OC)c1O,9,170 nM,0,102%,MTD (P388 [12]): 12.5; Effect (L1210 [3]): 71%
COc1cc([C@@H]2c3cc4c(cc3[C@@H](NS(=O)(=O)N(C)C)[C@H]3COC(=O)[C@H]23)OCO4)cc(OC)c1O,44,37 nM,0,192% and 133%,MTD (A549 [13]): 6.25; Effect (L1210 [7]): 66%; MTD (P388 [9]): 100
COc1cc([C@@H]2c3cc4c(cc3[C@@H](NS(=O)(=O)CCCN=[N+]=[N-])[C@H]3COC(=O)[C@H]23)OCO4)cc(OC)c1O,32,35 nM,,,
COc1cc([C@@H]2c3cc4c(cc3[C@@H](N)[C@H]3COC(=O)[C@H]23)OCO4)cc(OC)c1O,0,630 nM,,,Effect (L1210 [11]): 57%
COc1cc([C@@H]2c3cc4c(cc3[C@@H](NS(=O)(=O)c3ccc(S(C)(=O)=O)cc3)[C@H]3COC(=O)[C@H]23)OCO4)cc(OC)c1O,10,550 nM,,,Effect (L1210 [11]): 75%
COc1cc([C@@H]2c3cc4c(cc3[C@@H](NS(=O)(=O)CCCCl)[C@H]3COC(=O)[C@H]23)OCO4)cc(OC)c1O,14,45 nM,,,Effect (L1210 [7]): 66%
CCCCS(=O)(=O)N[C@@H]1c2cc3c(cc2[C@@H](c2cc(OC)c(O)c(OC)c2)[C@H]2C(=O)OC[C@@H]21)OCO3,10,33 nM,0,161% and 105%,IC50 (A-431): 142 nM; MTD (A549 [6]): 50; IC50 (A549 [14]): 62.6 nM; IC50 (DU-145): 304 nM; IC50 (HT-29): 237 nM; Effect (L1210 [15]): 75%; IC50 (IGROV-1): 61.4 nM; IC50 (K562): 139 nM; IC50 (L1210 [16]): 33.5 nM; IC50 (MDA-MB-231): 69.2 nM; IC50 (NCI-H69): 316 nM; IC50 (P388 [17]): 16.1 nM; MTD (P388 [18]): 100; IC50 (SK-N-MC): 85.7 nM
CCN(CC)S(=O)(=O)N[C@@H]1c2cc3c(cc2[C@@H](c2cc(OC)c(O)c(OC)c2)[C@H]2C(=O)OC[C@@H]21)OCO3,24,83 nM,0,106% and 120%,MTD (A549 [19]): 6.25; Effect (L1210 [7]): 86%; MTD (P388 [20]): 25
COc1cc([C@@H]2c3cc4c(cc3[C@@H](NS(=O)(=O)N3CCCCC3)[C@H]3COC(=O)[C@H]23)OCO4)cc(OC)c1O,34,120 nM,0,121%,MTD (P388 [9]): 200; Effect (L1210 [3]): 77%
CCCCN(CCCC)S(=O)(=O)N[C@@H]1c2cc3c(cc2[C@@H](c2cc(OC)c(O)c(OC)c2)[C@H]2C(=O)OC[C@@H]21)OCO3,0,510 nM,,,Effect (L1210 [11]): 60%
COc1cc([C@@H]2c3cc4c(cc3[C@@H](NS(=O)(=O)N3CCN(C)CC3)[C@H]3COC(=O)[C@H]23)OCO4)cc(OC)c1O,45,48 nM,0,229%,MTD (A549 [21]): 6.25; Effect (L1210 [22]): 84%; MTD (P388 [20]): 12.5; T/C [23]: 159%
CCCCCCCCS(=O)(=O)N[C@@H]1c2cc3c(cc2[C@@H](c2cc(OC)c(O)c(OC)c2)[C@H]2C(=O)OC[C@@H]21)OCO3,35,250 nM,,,Effect (L1210 [24]): 76%
COc1cc([C@@H]2c3cc4c(cc3[C@@H](NS(=O)(=O)CCCN)[C@H]3COC(=O)[C@H]23)OCO4)cc(OC)c1O,45,2500 nM,,,Effect (L1210 [25]): 75%
COc1cc([C@@H]2c3cc4c(cc3[C@@H](NS(=O)(=O)c3ccc(N)cc3)[C@H]3COC(=O)[C@H]23)OCO4)cc(OC)c1O,0,340 nM,,,Effect (L1210 [15]): 75%
COc1cc([C@@H]2c3cc4c(cc3[C@@H](NS(=O)(=O)c3c(F)c(F)c(F)c(F)c3F)[C@H]3COC(=O)[C@H]23)OCO4)cc(OC)c1O,0,1000 nM,,,Effect (L1210 [26]): 52%
